Assay results as given in the EternaBench riboswitch data.

Test system: MS2 coat protein
Assay: apparent Kd, MS2 coat protein; higher = weaker binding; RNA-MaP array; FMN 200 µM where present
Outline: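 Designs on Illumina sequencing-chip clusters, transcribed by stalled E. coli RNA polymerase, were exposed to SNAP-549-labelled MS2 coat protein in doubling steps from 0.7 or 1.5 nM up to 3 µM, without and then with constant ligand. The buffer held 100 mM Tris-HCl pH 7.5, 80 mM KCl, 4 mM MgCl2, BSA, DTT, yeast tRNA and Tween-20. Apparent Kd values are medians of filtered per-cluster binding-curve fits to green signal normalised to red-channel RNA signal and control-cluster median Fmax.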

[1] = designed as: OFF switch for flavin mononucleotide, no ligand
[2] = ligand present: flavin mononucleotide, designed as: OFF switch for flavin mononucleotide
[3] = designed as: ON switch for flavin mononucleotide, no ligand
[4] = ligand present: flavin mononucleotide, designed as: ON switch for flavin mononucleotide

| Sequence | apparent Kd [1] [nM] | apparent Kd [2] [nM] | apparent Kd [3] [nM] | apparent Kd [4] [nM] |
| --- | --- | --- | --- | --- |
| AUGCCGUGCAGAGCGCGACGGCGUACAUGAGGAUCACCCAUGUAGGAUAUACUACACAAAGUGUAGUAGAAGGACAUGCGACUG | 62 | 145 | – | – |
| UUACUCAUGUAAGGAUAUGCAGCCGUUUCGGCUGCAGAAGGUACUAUAAUACAUGAGGAUCACCCAUGUCUAUAAACUAAAGAC | – | – | 84.2 | 45.8 |
| AAAAUCUAUUGAGGAUAUCGUUAUCAAAGAUAAUGAGAAGGCAAACAAUCAUGAGGACAUGAGGAUCACCCAUGUUGUGACCAU | – | – | 22.3 | 10.8 |
| GGAGCGAGCACAGGAUAUAGGCUAAAGGCUAGUCUAGAAGGGUGGGAUCAGACAUGAGGAUCACCCAUGUGUGUUUUUGCUCCA | – | – | 86.3 | 686 |
| AAUAUAAAGAGCUGGCUCCAAAUAACAUGAGGAUCACCCAUGUAGGAUAUCAGCACGAUAAGUGCUGAGAAGGACAUCCAGCUC | 15 | 15.6 | – | – |
| UUAAAUCGAAACAUGAGGAUCACCCAUGUGUUGUGGUUAAUAUAGGAUAUGUGUAUACUUUUAUGACAGAAGGAUGAUGAUACU | – | – | 16.2 | 13.2 |
| ACAUGCGGAUGAGGAUAUUCAUCCAUGAGGAUAGAAGAAGGCAUACAUGAGGAUCACCCAUGUAUACGCAUGAGGAUCCCUUAU | 23.6 | 28.7 | – | – |
| UGUGCGUAUGUGAGGAUAUGCUGGUCCUUGGAUCGGCAGAAGGCACAUGAGGAUCACCCAUGUGGUGUCGUACU | 483 | 26.6 | – | – |
| AAAAUCAAAUGAGGAUAUUCAUACACUACAUACGGAGAAGGCAUACAAUCAUGAGGACAUGAGGAUCACCCAUGUUGUGACCAU | – | – | 29.9 | 20.9 |
| CAGGAUAGAGGAUAUACAUAGAUACAGAUUCGUGUAAUCCUACAUGAGGAUCACCCAUGUAGAAGGCUAUCCUG | 14.8 | 28.5 | – | – |
| AUAUAGAUGGUCAGGAUAUGCUAGUGGUAACAGUAGCAGAAGGGACAUGAGGAUCACCCAUGUGGAUACUGCGC | 25.4 | 85.9 | – | – |
| UUGGACGUCGUAGGAUAUGUAGGAUAUUCCUACAUGAGGAUCACCCAUGUUGACAUGGAAGAAGGACAGAUGGACGAUGUCCAU | – | – | 298 | 6.98 |
| AGUAACAGAGGAUAUACUGUUUUAUGUGUUUAUUGUUUUGAACAUGAGGAUCACCCAUGUAGAAGGCUGAAUAA | 23.3 | 20.9 | – | – |
| CGCAAGUAUACAUGAGGAUCACCCAUGUCAGAUAGGGUAAUCAGAAGGUACAAUUAGAGAUAGAGUAAGGAUAUGAAAUUUGCG | – | – | 865 | 314 |
| ACAAUAGUAUCACAUGUAUUACAUGAGGAUCACCCAUGUAACUAGGAUAUGUUUUAGAAUUUACAACAGAAGGAGUUAUUAUGU | 8.48 | 14.1 | – | – |
| AGCUGGUGACAGCAAGAAGUUUAACAUGAGGAUCACCCAUGUAGAAGGCUGUACGGUUACCGUACAGAGGAUAUACAUAGAAAG | 43.7 | 57.5 | – | – |
| AAAAAGGCAGGAUAUGCAUACACACAAAAAAAAAAACUGGGACAUGAGGAUCACCCAUGUAGAAGGGCCAAAAA | 29.4 | 25.9 | – | – |
| CGUGCGUAUGUGAGGAUAUGCUGGUCCUUGGAUCGGCAGAAGGCACAUGAGGAUCACCCAUGUGGUGUCGUACC | 187 | 35.9 | – | – |
| UCCUCGGUACGAGGAUAUUCACGACGGUGUUCGGAAGAAGGCGUACAUGAGGAUCACCCAUGUCCGUCGAAAGGACUAACCGGG | 49 | 68.5 | – | – |
| UGAAAUCAUGUAGGAUAUGCAUGGCGAAGCUACGCAGAAGGACAUGAGGAUCACCCAUGUUCUGGCUACCGGAUACGGUGGCAA | 22 | 105 | – | – |
| GUGUAGUCAGGAUAUACAUAGGAAGAGAAUAUAAUAUAAGUACAUGAGGAUCACCCAUGUAGAAGGGACAGUGU | 35.3 | 39.9 | – | – |

| Sequence | apparent Kd [1] [nM] | apparent Kd [2] [nM] | apparent Kd [3] [nM] | apparent Kd [4] [nM] |
| --- | --- | --- | --- | --- |
| GUGUACGGAGGAUAUAUAUGGGCAGCAUACGCUGCAGCUUCACAUGAGGAUCACCCAUGUAGAAGGCUGUACAC | 25 | 200 | – | – |
| AACAAUCUAUCUGAGGAUAUCAUGAAAAAAACAUGAGGAUCACCCAUGUGCAGGAAAACUGCAUAUGAGAAGGCAGAUAGAUUGU | – | – | 603 | 26.2 |
| GGAUAGGACAGAGGAUAUACGUGCUAGAGAUAGUAGCAAAAUUUCCUCACAUGAGGAUCACCCAUGUAGAAGGCUGUCCUAUCG | 19.6 | 365 | – | – |
| AUCAUUCGUGUAGGAUAUGCGUGGCGAAGCUAUGCAGAAGGACAUGAGGAUCACCCAUGUCUUUCUGUCUGUGUACAGACAGGA | 22.2 | 94.8 | – | – |
| GAUCGGUGAGGAUAUACAUUUUAGCUCCUCGUAAAGCCAUGACAUGAGGAUCACCCAUGUAGAAGGUAUUGUGU | 22.3 | 20 | – | – |
| UCCAAACUUGGACUUGGUGGUGCAUAGGAUAUCCUUGGACAUGAGGAUCACCCAUGUACAACUGUGGAGAAGGGUGCAGGGCCU | – | – | 427 | 91.3 |
| GUCAGCUCGUGAGGAUAUACAUGUGCUGGAGACAGCACUAUUAAGAUCACAUGAGGAUCACCCAUGUAGAAGGCACGAGCUGAU | 50.4 | 620 | – | – |
| UGGUACAUGGGAGGAUAUGGGUUGAUAACAUGAGGAUCACCCAUGUUAAAUAUGCCUCUUGGCAACUAGAAGGCCCAUGUACCU | – | – | 512 | 41.8 |
| UCGGACGUCGUAGGAUAUGUAGGAUAUUCCUACAUGAGGAUCACCCAUGUUGACAUGGAAGAAGGACAGAAGGACGAUGUCCAU | – | – | 192 | 4.7 |
| GCUCAGUAAGGAUAUUAAUGGCACUGUUAUUCAGCGCCAGCUGAGAAGGUACAUGAGGAUCACCCAUGUGGUGA | 228 | 135 | – | – |
| AACAGUACAGGAUAUACAUGAGGAUCACCCAUGUGAGAAUUAAGUGGCGUACCACAAAGUAGAAGGGUACUGGA | 36.9 | 133 | – | – |
| AAUAAUAAUGUCAGGAUAUCUAGAGCCUCGGCUCUAGAGAAGGGACAUGAGGAUCACCCAUGUCACUCAAUAAU | 17.9 | 24.3 | – | – |
| GUACUGAAGCCUUGCUUUAGUCGUACAUGAGGAUCACCCAUGUAGGAUAUGGUAGGCUUUGCUUACUAGAAGGAUAGAGUGAUC | 56.1 | 34 | – | – |
| GCCAGUUAUGUAGGAUAUGCGCGGCGAGCCUGUGCAGAAGGACAUGAGGAUCACCCAUGUGUUGCGGUCUGAGUACUGAUCGCU | 30 | 221 | – | – |
| UGUUUGGGAGGAUAUCCAAUAUAUGACAUGAGGAUCACCCAUGUUUCCACUCGUACCUCCGGAGAAGGCCCUGCGU | 24.7 | 22 | – | – |
| CAACCGUUGCAGAAGGUUAAAUAAAUCAACUUAUGGACAACAUGAGGAUCACCCAUGUUUUUGUUGAAGGAUAUGCAAGGGUUG | 6.25 | 5.85 | – | – |
| CUGAUGUCAGGAUAUCAGAAAAGGUGCGAGGACGCACCAAAUGAGAAGGGACAUGAGGAUCACCCAUGUAAAAC | 22.3 | 139 | – | – |
| GGAGUGUGAGGAUAUAUGGUGAAGGUGAAGAGAGAGGAGGAGUAGAAGGUACAUGAGGAUCACCCAUGUUUAGG | 47 | 41.3 | – | – |
| GCGGAACAUGAGGAUCACCCAUGUAAAGGGUGUAAAGGAUAUUAUUGGGAGAAGGUAGGGUAAGAAGGUUGCUUGG | – | – | 887 | 1280 |
| UGUUGAUAGCAGAAGGACAUGAGGAUCACCCAUGUAAGGUUACAAAUACAUGUAGGAUAUGCUAUUGACUAAGAGUGAGCGUUC | 43.4 | 565 | – | – |
| ACAUGAGGAUCACCCAUGUGUACAUAGGAUAUUGAGGAUUAGGGAUAAAGUGAAGAGAUUGCCCACAAGAAGGAUGAAAGUGUU | – | – | 9.82 | 8.82 |
